The Ki is a measure of affinity in units of concentration, obtained from inhibition or displacement.

In ChEMBL document CHEMBL1140235, “Novel 4-(4-aryl)cyclohexyl-1-(2-pyridyl)piperazines as Delta(8)-Delta(7) sterol isomerase (emopamil binding protein) selective ligands with antiproliferative activity” (J Med Chem, 2008) one finds Ki, Activity and Ratio Ki data, which are given here for 14 compounds.

Assay [1] has as its target T1, 3-beta-hydroxysteroid-Delta(8),Delta(7)-isomerase (Cavia porcellus, UniProt Q60490).
T1 sequence (Q60490 whole entry): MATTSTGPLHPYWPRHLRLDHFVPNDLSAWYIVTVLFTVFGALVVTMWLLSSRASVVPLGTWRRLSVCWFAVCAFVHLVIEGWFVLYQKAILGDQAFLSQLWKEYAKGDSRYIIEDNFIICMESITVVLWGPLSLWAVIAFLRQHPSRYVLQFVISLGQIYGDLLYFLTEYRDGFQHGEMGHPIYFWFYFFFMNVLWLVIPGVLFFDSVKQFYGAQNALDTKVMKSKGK
Briefly: Displacement of [3H](-)-(S)-emopamil from EBP in guinea pig liver membrane. The format is cell membranes. Summed up:
(§1)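 Radioligand displacement run by previously published methods, EBP per Moebius and σ1/σ2 per Matsumoto. Tissues from male Dunkin guinea pigs and Wistar Hannover rats (250–300 g). IC50 from six to nine drug concentrations in two or three experiments, samples in duplicate.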
On the technique in general: Displacement assays read how much labelled ligand stays bound in the presence of the test substance.

A further assay has as its system PC-3. The assay is described as follows: Cytotoxicity against human PC3 cells assessed as LDH release at 100 uM after 24 hrs relative to untreated control. The format is functional. A digest of the protocol: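 PC-3 cells exposed to test compound for 24 h at 37 °C, 5% CO2. LDH release into the medium was measured fluorimetrically (ex 560/em 590 nm) after 10 min with substrate mix at room temperature, then stop solution. Total LDH taken from lysed untreated wells. % cytotoxicity = 100 × (treated medium LDH − background)/(total LDH − background).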

Assay [2] deals with Sigma non-opioid intracellular receptor 1 (Cavia porcellus, UniProt Q60492). Briefly: Displacement of [3H](+)-pentazocine from sigma 1 receptor in guinea pig brain membrane without cerebellum. The format is cell membranes. Summed up: as §1
A short description of assay [3]: Displacement of [3H]-DTG from sigma 2-type opioid receptor in rat liver membrane in presence of (+)-pentazocine. The format is cell membranes. Summed up:
as §1

The nature of assay [4]: Selectivity ratio of Ki for sigma 2 receptor in rat liver membrane to Ki for EBP in guinea pig liver membrane. The class given is cell membranes.
Another assay is filed under the species Cavia porcellus. The assay is described as follows: Selectivity ratio of Ki for sigma 1 receptor in guinea pig brain membrane without cerebellum to Ki for EBP in guinea pig liver membrane. The format is cell membranes.

Sequence of Sigma non-opioid intracellular receptor 1 (Q60492 whole entry): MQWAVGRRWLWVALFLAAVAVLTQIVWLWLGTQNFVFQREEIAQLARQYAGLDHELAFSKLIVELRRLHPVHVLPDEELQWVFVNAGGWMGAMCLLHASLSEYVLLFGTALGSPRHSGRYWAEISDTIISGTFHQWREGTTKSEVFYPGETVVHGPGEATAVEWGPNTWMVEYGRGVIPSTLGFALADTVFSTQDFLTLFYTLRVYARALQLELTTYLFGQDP

`COc1cccc(C2=CCC(N3CCN(c4ccccc4)CC3)CC2)c1` (centres undefined) returned a Ki in assay [1] of 460 nM. Further, the Activity in the assay with PC-3 was below 10%.
For the compound `COc1ccc2c(c1)CCC(CN1CCN(c3ccccn3)CC1)C2` (centres undefined), the Ki in assay [2] amounted to 358 nM; in assay [1] it was 32.1 nM; in assay [3], 1250 nM. Besides, the Activity in the assay with PC-3 was below 10%.
For the compound `Clc1ccccc1[C@H]1CC[C@@H](N2CCN(c3ccccn3)CC2)CC1`, the results for the inhibition constant Ki in assay [2], in assay [1] and in assay [3] were 1090 nM, 85.1 nM and 150 nM, respectively. The Ratio Ki in assay [4] was determined as 1.8; in the assay listed under Cavia porcellus it was 13. The Activity in the assay with PC-3 was below 10%.
For `c1ccc([C@H]2CC[C@H](N3CCN(c4ccccn4)CC3)CC2)cc1`, the Ki stood at 104 nM in assay [2], 16.8 nM in assay [1] and 26.9 nM in assay [3]. For the same compound, the Ratio Ki amounted to 1.6 in assay [4] and 6 in the assay listed under Cavia porcellus. Besides, the Activity in the assay on PC-3 is below 10%.
Consider `Clc1ccccc1[C@H]1CC[C@H](N2CCN(c3ccccn3)CC2)CC1`, for which the Ki was 190 nM in assay [2], 7.21 nM in assay [1] and 29.1 nM in assay [3]. The Ratio Ki worked out at 4 in assay [4] and 26 in the assay filed under Cavia porcellus. The Activity in the assay with PC-3 is below 10%.
As to `Cc1ccccc1[C@H]1CC[C@H](N2CCN(c3ccccn3)CC2)CC1`, the values for the inhibitory constant (Ki) in assay [2], in assay [1] and in assay [3] were 30.7 nM, 9.04 nM and 29.6 nM, respectively. Besides, the Ratio Ki in assay [4] amounted to 3.3; in the assay filed under Cavia porcellus it was 3.4. Further, the Activity with PC-3 is recorded as below 10%.
`c1ccc([C@H]2CC[C@@H](N3CCN(c4ccccn4)CC3)CC2)cc1`: the results for the inhibitory constant (Ki) in assay [2], in assay [1] and in assay [3] were 802 nM, 49.2 nM and 62 nM, respectively. Further, the Ratio Ki in assay [4] was 1.3; in the assay filed under Cavia porcellus it was 16. For the same compound, the Activity in the assay on PC-3 is recorded as below 10%.
`COc1cccc(C2=CCC(N3CCN(c4ccccn4)CC3)CC2)c1` (centres undefined): the Ki is 220 nM in assay [2] and 2640 nM in assay [1]. Further, in the assay with PC-3, the Activity is on record as below 10%.
On to `Cc1cccc(C)c1[C@H]1CC[C@@H](N2CCN(c3ccccn3)CC2)CC1`, for which the Ki came out at 6.32 nM in assay [2], 33.1 nM in assay [1] and 60.2 nM in assay [3]. Besides, the Ratio Ki in assay [4] came to 1.8; in the assay listed under Cavia porcellus it was 0.2. Besides, the Activity in the assay on PC-3 is below 10%.
On to `COc1cccc(OC)c1[C@H]1CC[C@H](N2CCN(c3ccccn3)CC2)CC1`, for which the Ki in assay [2] was found to be 215 nM; in assay [1] it was 7 nM; in assay [3], 25 nM. The Ratio Ki in assay [4] was 3.6; in the assay filed under Cavia porcellus, 31. Also, the Activity with PC-3 is listed as below 10%.
With `Fc1cccc(F)c1[C@H]1CC[C@H](N2CCN(c3ccccn3)CC2)CC1`, the Ki is 190 nM in assay [2], 106 nM in assay [1] and 138 nM in assay [3]. Besides, the Ratio Ki in assay [4] was 1.2; in the assay filed under Cavia porcellus, 1.8. In addition, the Activity in the assay on PC-3 is below 10%.
Consider `COc1ccc([C@H]2CC[C@H](N3CCN(c4ccccn4)CC3)CC2)cc1`, for which the Ki in assay [2] is 291 nM; in assay [1], 71.6 nM; in assay [3] it was 222 nM. For the same compound, the figures for the Ratio Ki (in assay [4]; in the assay listed under Cavia porcellus) were 3 and 4, respectively. Moreover, in the assay on PC-3, the Activity is given as below 10%.
As to `COc1ccccc1[C@H]1CC[C@H](N2CCN(c3ccccn3)CC2)CC1`, the results for the Ki in assay [2], in assay [1] and in assay [3] were 2.86 nM, 13.5 nM and 30 nM, respectively. The Ratio Ki in assay [4] amounted to 1.3. Also, the Activity in the assay on PC-3 was below 10%.
With `Cc1cccc(C)c1C1=CCC(N2CCN(c3ccccn3)CC2)CC1` (racemic), the Ki was 177 nM in assay [2], 46.7 nM in assay [1] and 113 nM in assay [3]. Also, the Ratio Ki in assay [4] came to 2.4; in the assay listed under Cavia porcellus, 3.8. For the same compound, the Activity with PC-3 is listed as below 10%.
